Measurements: PMC7357173 (Toxicological Sciences, 2020)
Counter-ions that a name gives are not always drawn.

What was measured:
Type in all cases: cell-based, human
HepG2 cells [1] = assay: Cellular stress panel as a whole; settings: for bioactivity group: HepG2 cellular stress panel
Procedure, shortened: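 HepG2 exposed 1, 6 or 24 h to 8 nominal concentrations (0.5% DMSO), one run, 3 technical replicates each. Per-plate raw values divided by the median control and log2-transformed; concentrations log10-transformed. Bayesian fit with a Student's t (5 df) replicate model and well-position scale term. PoD found by linear interpolation; CDS is the fraction of 10 000 samples yielding a PoD.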

IL-8 = IL-8 secretion, ELISA of HepG2 supernatants; settings: HepG2, 24 h
Procedure, shortened: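 HepG2 grown and exposed as for the other assays: 8 concentrations from DMSO stocks, 0.5% DMSO final, 37°C, 5% CO2, triplicate wells, one run. 50 µl of supernatant collected after the incubation and assayed for IL-8 by ELISA kit. Values divided by the plate median control, log2-transformed and fitted by Bayesian concentration–response modelling to give PoD.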

HepG2 cells [2] = assay: Cellular ATP
Procedure, shortened: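 HepG2 in supplemented MEM (10% FBS), kept below 85% confluence and ≤8 passages. Treated with 8-point dilutions from DMSO stocks (0.5% DMSO final) at 37°C, 5% CO2. Cellular ATP read by CellTiterGlo luminescence, normalized to vehicle wells as fold change. Run once, triplicate wells per concentration. PoD taken from Bayesian concentration–response fits.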

HepG2 cells [3] = assay: Phospholipidosis; settings: HepG2, 24 h
Procedure, shortened: (§1)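 High-content imaging of HepG2 seeded at 10 000 (24 h) or 12 500 (6, 1 h) cells/well and adhered overnight. Triplicate wells at 8 concentrations, 0.5% DMSO. Mito-mass stained with a mitochondria-specific fluorescent dye; PLD detected by a dye conjugating to phospholipids. Cells fixed in 4% formaldehyde with Hoechst 33342 where required. Eight fields imaged per well (10×); intensity compared against vehicle wells.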

HepG2 cells [4] = assay: Glutathione content
HepG2 cells [5] = assay: Mitochondrial mass; settings: HepG2, 1, 6 and 24 h; subcytotoxic PoD
Procedure, shortened: as §1

HepG2 cells [6] = assay: Oxygen consumption rate
Procedure, shortened: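 HepG2 seeded at 16 000 cells/well, attached overnight, then treated 1, 6 or 24 h; the final 60 min was in unbuffered DMEM (10 mM glucose, 30 mM NaCl, 1 mM pyruvate, 2 mM L-alanyl-glutamine, pH 7.4, 37°C). Four baseline and six post-compound reads (3-min mix, 4-min read). Then oligomycin 1 μM, FCCP 0.5 μM and rotenone/antimycin A 1 μM each. Values baseline-normalized and corrected for nonmitochondrial OCR.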

HepG2 cells [7] = assay: Mitochondrial ROS; settings: HepG2, all timepoints, highest concentration

O=c1ccc2ccccc2o1 [Coumarin]
all PoDs of the panel (HepG2 cells [1]; HepG2, around the top concentration tested): ~1000 µM | bioactivity group (HepG2 cells [1]): 1 | change in IL-8 (IL-8): decrease | change in cellular ATP (lowest PoD) (HepG2 cells [2]; HepG2, 6 and 24 h): decrease | change in phospholipidosis (HepG2 cells [3]): decrease | change in glutathione (HepG2 cells [4]; HepG2, 24 h): increase

O=C(O)Cc1ccccc1Nc1c(Cl)cccc1Cl [Diclofenac, Diclofenac sodium salt]
estimated plasma Cmax compared with minimum PoD (HepG2 cells [1]; total Cmax of Table 2 vs nominal in vitro PoD): approximately one order of magnitude below the lowest PoD

COc1cccc2c1C(=O)c1c(O)c3c(c(O)c1C2=O)C[C@@](O)(C(=O)CO)C[C@@H]3O[C@H]1C[C@H](N)[C@H](O)[C@H](C)O1 [Doxorubicin, Doxorubicin hydrochloride]
change in mitochondrial mass (HepG2 cells [5]): increases | change in cellular ATP (HepG2 cells [2]; HepG2, 6 h): increases | change in cellular ATP (HepG2 cells [2]; HepG2, 24 h): loss | change in glutathione (HepG2 cells [4]; HepG2, 1 h): Increases | change in glutathione (HepG2 cells [4]; HepG2, 24 h): loss

NC(=O)c1cccnc1 [Niacinamide, Nicotinamide]
change in IL-8 (IL-8): small but appreciable decrease

OCCOc1ccccc1 [Phenoxyethanol, 2-Phenoxyethanol]
concentration-responses among all 36 biomarkers (HepG2 cells [1]; HepG2, up to 1000 µM): no concentration-responses could be detected

CCc1ccc(CCOc2ccc(CC3SC(=O)NC3=O)cc2)nc1 (stereo not drawn) [Pioglitazone, Pioglitazone hydrochloride]
change in OCR and reserve capacity (HepG2 cells [6]; HepG2, concentrations between 40 and 100 µM): increase | change in OCR and reserve capacity (HepG2 cells [6]; HepG2, concentrations up to 10 µM): decrease

C[S+]([O-])CCCCN=C=S [Sulforaphane, L-Sulforaphane]
bioactivity group (HepG2 cells [1]): 3

Oc1cc(Cl)ccc1Oc1ccc(Cl)cc1Cl [Triclosan]
change in cellular ATP (HepG2 cells [2]; HepG2, 6 h): increase | change in cellular ATP (HepG2 cells [2]; HepG2, 24 h): reduction | increase in mitochondrial superoxide (MitoROS) (HepG2 cells [7]): 2- to 4 fold

Cc1c(C)c2c(c(C)c1O)CCC(C)(COc1ccc(CC3SC(=O)NC3=O)cc1)O2 (stereo not drawn) [Troglitazone]
effect on OCR (HepG2 cells [6]; HepG2, two highest concentrations (40 and 100 µM)): reduced the OCR near to zero
